Yeast lifespan up: compounds extending yeast replicative lifespan, primary screen, S. cerevisiae, OD615. S. cerevisiae growth with nicotinamide; deaD strain in restrictive glucose medium. inhibition of the nicotinamide effect, % at 10 µM. 0.68% of 130,000 active. AID 775, 2007;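 active = inhibition above a set limit, placed 3 SD over the median of all compounds, cut at about 26% in these data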
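Assay system: engineered S. cerevisiae DeaD replicative-lifespan strain, galactose-grown log-phase cells; Buffer or medium: CSMM-D glucose medium, restrictive; Probe or stimulus: nicotinamide 1.5 mM; Compound: single dose 10 µM compound, 0.25% DMSO; Schedule: 4 h preincubation then 48 h treatment at 30 °C; Technique: OD615 measurement.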
Measles CPE: compounds protecting cells from measles virus cytopathic effect, primary screen, measles RdRp inhibitor project, single point, MLSMR library, absorbance; Measles virus-infected cells, CPE protection; protection (pct of control), % at 4 µM; 1.5% of 140,000 active; in the data active = protection mostly above about 24%, no sharp cut-off; inactive = mostly below about 26%
Yeast growth inh: growth inhibitors of yeast BB579 in restrictive medium, primary screen, yeast lifespan-shortening project, S. cerevisiae | OD615, 48 h | inhibition, % at 10 µM | 0.51% of 140,000 active;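 active = inhibition above a set limit, 3 SD over the mean compound inhibition, cut at about 44% in these data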
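Detection: OD615 turbidity measurement; Material: Saccharomyces cerevisiae DeaD strain BB579, replicative lifespan model yeast; Timing: 48 h exposure, 30 °C; Doses: single 10 µM dose; Medium: CSMM-D restrictive synthetic medium containing dextrose (glucose); Controls: amphotericin B at 10 µg/mL as positive control.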
WT yeast gro inh: growth inhibition of WT strain, primary screen, mitochondrial fusion inhibitor project, WT and mutant strains, chemical genetic; mitochondrial fusion phenotypic screen; inhibition, % at 10 µM; 2.1% of 190,000 active; AID 1362, 2008; in the data active = inhibition above about 58%; tested in S. cerevisiae
DAT uptake mod: changed hDAT dopamine uptake under cocaine IC80, either direction, primary screen, cocaine antagonist project, cell-based, LLC-PK1 hDAT, [14C]-dopamine uptake, MLSMR. LLC-PK1 hDAT cells, [14C]-dopamine uptake with cocaine IC80; actives deviate in either direction. 1.3% of 110,000 active. B-score at 10 µM. Sodium-dependent dopamine transporter (Homo sapiens), Q01959;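 active = Z score or B-score, a plate-position-corrected score, falls beyond the plate's 99.7% confidence bounds, in either direction; inactive = both scores lie inside the 99.7% bounds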
Target sequence (Q01959 whole entry, looked up): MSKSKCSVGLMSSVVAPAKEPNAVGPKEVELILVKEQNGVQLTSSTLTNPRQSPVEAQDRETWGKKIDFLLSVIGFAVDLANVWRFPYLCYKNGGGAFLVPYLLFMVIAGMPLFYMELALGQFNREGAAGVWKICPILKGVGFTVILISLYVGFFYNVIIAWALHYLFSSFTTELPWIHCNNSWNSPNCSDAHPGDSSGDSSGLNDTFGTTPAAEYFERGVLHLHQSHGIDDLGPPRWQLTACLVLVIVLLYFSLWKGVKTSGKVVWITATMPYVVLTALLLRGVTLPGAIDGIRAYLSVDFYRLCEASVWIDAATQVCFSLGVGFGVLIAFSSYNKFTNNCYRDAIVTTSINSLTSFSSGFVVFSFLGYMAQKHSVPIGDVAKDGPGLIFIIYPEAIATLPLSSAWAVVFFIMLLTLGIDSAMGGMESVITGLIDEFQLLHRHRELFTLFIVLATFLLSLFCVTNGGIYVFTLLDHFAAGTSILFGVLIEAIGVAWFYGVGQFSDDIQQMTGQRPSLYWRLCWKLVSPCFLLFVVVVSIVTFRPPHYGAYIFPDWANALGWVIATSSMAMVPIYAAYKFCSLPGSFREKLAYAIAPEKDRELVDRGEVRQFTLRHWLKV
RAM network inh: inhibitors of the yeast RAM network, primary screen, dse1pr::URA3 reporter, 5-FOA selection; AID 868, 2007; inhibition, % at 50 µM; 1.8% of 190,000 active; S. cerevisiae dse1pr::URA3 reporter, 5-FOA growth OD615, 2 d; analog-sensitive cbk1-as2 kinase mutant strain;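 active = inhibition above a set limit, 3 SD over mean compound inhibition, cut at about 8.4% in these data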;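 also: inhibition rescues growth on 5-FOA so higher OD means more RAM inhibition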
Each line names hits and unclear results; the compound was inactive in the other large screens. In the library only some 6.1% were active in any assay of this set; here they are far more common.

C(=N\n1cnnc1)/c1cccc(OCCOc2ccccc2)c1	none
Cc1cccc(NC(=S)N=Nc2c(O)n(CN3CCOCC3)c3ccccc23)c1C	WT yeast gro inh 69 (no result: Measles CPE, DAT uptake mod)
Cc1ccc(CNC(=O)C(OC(=O)c2ccco2)C(C)C)cc1 (stereo not given)	none
COc1ccccc1OCC(=O)n1cc(C(=O)c2cc(Cl)cc(Cl)c2O)cn1	Yeast growth inh 45 (no result: DAT uptake mod)
N#Cc1c(SCC(=O)O)nc(N2CCCCC2)c2c1CCCC2	none
COc1cc2c(cc1NC(=O)CSc1ccccc1)oc1ccccc12	RAM network inh 10.6 (no result: DAT uptake mod)
CS(=O)(=O)N1CCN(C(=O)c2ccc(Cl)s2)CC1	none (no result: Yeast lifespan up, Measles CPE, Yeast growth inh, DAT uptake mod)
O=C(NCCN1CCOCC1)c1cc(Cl)ccc1[N+](=O)[O-]	Measles CPE 32.4 (no result: DAT uptake mod)
COC(=O)c1ccccc1NC(=O)CSc1ccccc1	DAT uptake mod -9
Cc1ccc(CNC(=O)Cc2noc3ccccc23)cc1	none (no result: Yeast lifespan up, Measles CPE, Yeast growth inh, DAT uptake mod)
COc1cc(NC(=S)NN2CCN(C)CC2)cc(OC)c1	none
COC(=O)c1ccccc1NC(=O)/C=N/O	Measles CPE 43.7
CCOc1ccc(S(=O)(=O)NCc2ccncc2)cc1	DAT uptake mod -2.7
COc1ccc(/C=C/C(=O)NC(=S)Nc2cc3oc4ccccc4c3cc2OC)cc1	none (no result: DAT uptake mod)
O=C1Nc2ccccc2S/C1=C\C(=O)N1CCCC1	none (no result: Yeast lifespan up, Measles CPE, Yeast growth inh, DAT uptake mod)
C=CCC(NCc1ccco1)c1ccc(OC)c(OC)c1 (stereo not given)	DAT uptake mod -7.49 (no result: WT yeast gro inh)
CC1(C)CC(=O)c2sc(NS(=O)(=O)c3ccccc3)nc2C1	none (no result: Yeast lifespan up, Measles CPE, Yeast growth inh, DAT uptake mod)
COc1cccc(Cn2nnc(C(=O)NCc3ccccc3Cl)c2N)c1	none
c1ccc(-c2nc(-n3ccnc3)nc(-n3ccnc3)n2)cc1	Yeast growth inh 74
CCOC(=O)c1c(-c2cccs2)csc1NC(C)=O	none (no result: Yeast lifespan up)
CC(=O)Oc1ccc(N(C(C)=O)S(=O)(=O)c2cccs2)c2ccccc12	none
N=c1ccn(CC(=O)c2ccc(-c3ccccc3)cc2)cc1	WT yeast gro inh 66.0 (no result: Yeast lifespan up, Measles CPE, Yeast growth inh, DAT uptake mod)
CC(=O)n1nc(-c2ccc(Cl)cc2)nc1NCc1ccco1	none
O=c1ccccn1Cc1c(Cl)cccc1Cl	WT yeast gro inh 73
COc1cccc(COC(=O)c2nn(-c3ccccc3)nc2N)c1	RAM network inh 9.7 (no result: Yeast lifespan up, Measles CPE, Yeast growth inh, DAT uptake mod)
COc1ccc(OCCNC(=S)Nc2cccc3ccccc23)cc1	WT yeast gro inh 60.2
N/C(=N\OC(=O)CCCN1C(=O)c2ccccc2C1=O)c1ccc(Cl)cc1	Measles CPE 41
COc1cccc(NC(=O)c2ccc3c(c2)N(CC(=O)N2CCCCC2)C(=O)C(C)(C)O3)c1	DAT uptake mod 3.11, RAM network inh 8.8
Cc1ccn2c(Nc3ccccc3C)c(-c3ccccn3)nc2c1	WT yeast gro inh 72 (no result: Yeast lifespan up, Measles CPE, Yeast growth inh, DAT uptake mod)
CCOC(=O)COc1ccc(S(=O)(=O)NCc2ccncc2)cc1	none
O=C(NC(NC1CCS(=O)(=O)C1)C(Cl)(Cl)Cl)c1ccc(Br)cc1 (stereo not given)	none
CCOC(=O)c1c(-c2cccs2)csc1NC(=O)C(C)(C)C	WT yeast gro inh 59.7, RAM network inh 8.6
Cc1cc(C)n2nc(N)c(N=Nc3ccc(Cl)cc3)c2n1	RAM network inh 9.5 (no result: DAT uptake mod)
COc1ccc2nc(NC(=O)C3CCN(S(=O)(=O)c4cccs4)CC3)sc2c1	DAT uptake mod 2.81
CC(=O)c1ccc(Nc2nc(NCCO)nc(OC(C(F)(F)F)C(F)(F)F)n2)cc1	DAT uptake mod -6.3 (no result: Yeast lifespan up)
COCCCNC(=O)/C(C#N)=c1\s/c(=C\c2ccccc2OC(F)F)c(=O)n1CCCOC	none (no result: DAT uptake mod)
Cc1ccc(C(=O)Nc2ccc3nc(C)sc3c2)s1	Measles CPE 60 (no result: WT yeast gro inh)
COc1ccc2cc(/C=C3\SC(=S)NC3=O)c(N3CCOCC3)nc2c1	WT yeast gro inh 72 (no result: DAT uptake mod)
NNC(=O)c1cccc(COc2ccc3c(c2)CCC3)c1	Yeast growth inh 51.0, WT yeast gro inh 80.6 (no result: DAT uptake mod)
Cc1cc(C)c2sc(N)nc2c1	none (no result: Yeast lifespan up, Measles CPE, Yeast growth inh, DAT uptake mod)
O=[N+]([O-])c1c(Nc2ccccc2)ccc2nonc12	Measles CPE 28.1
CCOC(=O)C1CC(c2ccc(Cl)cc2)=NNC1=O (stereo not given)	none (no result: Yeast lifespan up, Measles CPE, Yeast growth inh, DAT uptake mod)
Cc1ccc(-c2cc(-c3ccccc3)nc(Cl)n2)cc1	RAM network inh 9.4
O=C(Nc1cccn(Cc2c(Cl)cccc2Cl)c1=O)c1ccccc1Cl	Measles CPE 48
O=S(=O)(Nc1cccnc1Cl)c1ccc2c(c1)OCCO2	Measles CPE 33
O=C(CCc1nnc(COc2ccccc2)o1)NCc1ccccc1C(F)(F)F	none (no result: Yeast lifespan up, Measles CPE, Yeast growth inh, DAT uptake mod)
Fc1ccccc1SCc1nnc(-c2ccccc2Br)o1	none (no result: Yeast lifespan up, Measles CPE, Yeast growth inh, DAT uptake mod)
COc1ccc(C(=O)NCC(=O)N/N=C/c2cccc(OC(=O)c3ccco3)c2)cc1OC	none (no result: Yeast lifespan up, Measles CPE, Yeast growth inh, DAT uptake mod)
COc1ccccc1OCC(=O)NCCSCc1cccc(Cl)c1	none (no result: DAT uptake mod)
Cc1cc(NC(=S)N(CCCN2CCN(C)CC2)Cc2ccco2)ccc1Cl	none (no result: Yeast lifespan up, Measles CPE, Yeast growth inh, DAT uptake mod)
O=S(=O)(Nc1cccc(-c2cn3cccnc3n2)c1)c1ccc(Cl)cc1	none (no result: DAT uptake mod)
Cc1c(Br)c([N+](=O)[O-])nn1CC(=O)NCCc1c[nH]c2ccccc12	none (no result: Yeast lifespan up, Measles CPE, Yeast growth inh, DAT uptake mod)
O=C(CN1C(=O)CCC1=O)c1ccc(-c2ccccc2)cc1	Measles CPE 33.0 (no result: DAT uptake mod)
O=S(Cc1ccccc1)CC(O)(c1ccccc1)c1ccccc1 (stereo not given)	none
CNC(=O)c1ccc2c(c1)nnn2C	none (no result: DAT uptake mod)
COCCCN(CC(=O)Nc1ccc(N2CCOCC2)cc1)S(=O)(=O)c1ccccc1	none (no result: Yeast lifespan up, Measles CPE, Yeast growth inh, DAT uptake mod)
Cc1[nH]c2ccccc2c1N=Nc1cccc(C(=O)O)c1	none (no result: DAT uptake mod)
O=C(/C=C/c1ccc(S(=O)(=O)NCc2ccco2)cc1)NCc1cccc(Cl)c1	none (no result: DAT uptake mod)

From PubChem
